Reference: ChEMBL document CHEMBL3352171, “Synthesis and biological evaluation of andrographolide analogues as anti-cancer agents” (Eur J Med Chem, 2014)

Assays:
HEK293 = experiment: Cytotoxicity against HEK293 cells after 48 hrs by MTT assay; assay type: functional; details: Homo sapiens, HEK293, 48 h; read-out: LC50 (the source's name)
Outline: (§1)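 Cells seeded at 10,000 per well and exposed to increasing compound concentrations for 48 h. After a PBS wash, MTT (2.5 mg/mL) was added for 6 h at 37 °C, then detergent (10% NP-40, 4 mM HCl), and absorbance was read at 570 nm. LC50 is the concentration causing 50% cell death. Values are means of three independent experiments.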

Vero = experiment: Cytotoxicity against african green monkey Vero cells after 48 hrs by MTT assay; assay type: cell-based; details: chlorocebus sabaeus; outline: as §1
MCF7 = experiment: Cytotoxicity against human MCF7 cells; assay type: functional
Outline: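 MTT viability: 10,000 cells/well, 48 h exposure to increasing concentrations, MTT 2.5 mg/mL for 6 h at 37 °C, NP-40/HCl solubilization, absorbance 570 nm. MCF-7 in DMEM with 10% FBS; MCF-10A normal cells run alongside. LC50 from three independent experiments.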

[1] = Retention time of the compound by HPLC method; assay type: physicochemical

Compound	CC50 (HEK293) [µM]	LC50 (Vero) [µM]	GI50 (MCF7) [µM]	Retention_time [1] [min]
O=c1[nH]cc(F)c(=O)[nH]1 [FLUOROURACIL]	25	–	–	–
C=C1CC[C@@H]2[C@]3(C)COC(C)(C)O[C@@H]3CC[C@@]2(C)[C@@H]1C/C=C1/C(=O)OC[C@H]1OC(=O)CI	20	48	–	–
C=C1CC[C@@H]2[C@](C)(CO)[C@H](O)CC[C@@]2(C)[C@@H]1C/C=C1/C(=O)OC[C@H]1OC(C)=O	–	–	5.49	–
C[C@]1(CO)[C@H]2CC[C@]3(CO3)[C@@H](C/C=C3/C(=O)OC[C@H]3OC(=O)CCl)[C@]2(C)CC[C@H]1O	18	43	–	36.5
COc1cc([C@@H]2c3cc4c(cc3[C@@H](O[C@@H]3O[C@@H]5CO[C@@H](C)O[C@H]5[C@H](O)[C@H]3O)[C@H]3COC(=O)[C@H]23)OCO4)cc(OC)c1O [ETOPOSIDE]	18	28	–	–
C=C1CC[C@@H]2[C@]3(C)COC(C)(C)O[C@@H]3CC[C@@]2(C)[C@@H]1C/C=C1/C(=O)OC[C@H]1OC(=O)CBr	17	36	–	–
C[C@]1(CO)[C@H]2CC[C@@]3(CO3)[C@@H](C/C=C3/C(=O)OC[C@H]3OC(=O)CCl)[C@]2(C)CC[C@H]1O	31	37	–	37.1
C[C@]1(CO)[C@H]2CC[C@]3(CO3)[C@@H](C/C=C3/C(=O)OC[C@H]3OC(=O)CI)[C@]2(C)CC[C@H]1O	25	42	–	30.2
